Results published in ChEMBL document CHEMBL3414472, “Synthesis, SAR, and series evolution of novel oxadiazole-containing 5-lipoxygenase activating protein inhibitors: discovery of 2-[4-(3-{(r)-1-[4-(2-amino-pyrimidin-5-yl)-phenyl]-1-cyclopropyl-ethyl}-[1,2,4]oxadiazol-5-yl)-pyrazol-1-yl]-N,N-dimethyl-acetamide (BI 665915)” (J Med Chem, 2015).
Values after ≈ are worked out from the molar mass of the structure shown.

Biological target: T1, Arachidonate 5-lipoxygenase-activating protein (Homo sapiens, UniProt P20292)
T1 sequence (P20292 whole entry): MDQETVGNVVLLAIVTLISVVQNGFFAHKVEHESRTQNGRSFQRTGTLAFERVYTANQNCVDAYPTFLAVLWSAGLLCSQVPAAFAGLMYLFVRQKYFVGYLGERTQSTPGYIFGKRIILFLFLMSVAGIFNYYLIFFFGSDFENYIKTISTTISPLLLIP
Assay: Inhibition of FLAP in calcimycin-stimulated human whole blood assessed as inhibition of LTB4 synthesis preincubated for 15 mins followed by calcimycin stimulation measured after 30 mins
Outline: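 Heparinized human volunteer blood preincubated with compound 15 min at 37 °C, 5 % CO2; calcimycin 100 µM final, 30 min at 37 °C; spun 2000 rpm 5 min at 4 °C. Supernatant LTB4 measured by HTRF competition (LTB4-XL665 plus anti-LTB4 cryptate, 2 h room temperature). Geometric mean (n ≥ 3) of duplicate 10-point curves.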

Compound | IC50 [nM]
CN(C)C(=O)Cn1cc(-c2nc([C@@](C)(c3ccc(-c4ccc(N)nc4)cc3)C3CC3)no2)cn1 | 66
Nc1ncc(-c2ccc(C3(c4noc(-c5ccncn5)n4)CCC3)cc2)cn1 | 820
CCNc1nc(C2(c3ccc(-c4cnc(N)nc4)cc3)CCC2)no1 | 460
Cn1cc(-c2nc([C@](C)(c3ccc(-c4cnc(N)nc4)cc3)C3CCC3)no2)cn1 | 3200
CS(=O)(=O)Nc1nc(C2(c3ccc(-c4cnc(N)nc4)cc3)CCC2)no1 | > 5000
Nc1ncc(-c2ccc(C3(c4noc(-c5nc[nH]n5)n4)CCC3)cc2)cn1 | 2700
Nc1ncc(-c2ccc(C3(c4noc(-c5ccnnc5)n4)CCC3)cc2)cn1 | 240
Nc1ncc(-c2ccc(C3(c4noc(-c5cocn5)n4)CCC3)cc2)cn1 | 310
CC(C)C(C)(c1ccc(-c2cnc(N)nc2)cc1)c1noc(-c2cnn(C)c2)n1 (racemic) | 46
Nc1ncc(-c2ccc(C3(c4noc(-c5c[nH]nn5)n4)CCC3)cc2)cn1 | 2100
Nc1ncc(-c2ccc(C3(c4noc(-c5cccnc5)n4)CCC3)cc2)cn1 | 250
Cn1cc(-c2nc([C@@](C)(c3ccc(-c4cnc(N)nc4)cc3)C3CCC3)no2)cn1 | 91
CC(C)C(c1ccc(-c2cnc(N)nc2)cc1)c1noc(-c2cnn(C)c2)n1 (racemic) | 190
Nc1ncc(-c2ccc(C3(c4noc(-c5cccnn5)n4)CCC3)cc2)cn1 | 400
Nc1ncc(-c2ccc(C3(c4noc(-c5c[nH]cn5)n4)CCC3)cc2)cn1 | 270
CC(C)[C@@](C)(c1ccc(-c2cnc(N)nc2)cc1)c1noc(-c2cnn(C)c2)n1 | 360
Nc1ncc(-c2ccc(C3(c4noc(-c5cnccn5)n4)CCC3)cc2)cn1 | 360
CC(C)[C@](C)(c1ccc(-c2cnc(N)nc2)cc1)c1noc(-c2cnn(C)c2)n1 | 33
CN(C)C(=O)Cn1cc(-c2nc([C@@](C)(c3ccc(-c4cnc(N)cn4)cc3)C3CC3)no2)cn1 | 73
Cn1cc(-c2nc([C@](C)(c3ccc(-c4cnc(N)nc4)cc3)C3CC3)no2)cn1 | 350

System: not listed separately
Assay: Aqueous equilibrium solubility of the compound in crystalline form in citric acid/disodium phosphate buffer at pH 6.8 after 24 hrs of rotation by HPLC analysis
Format: physicochemical
Outline: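 Saturated solution of crystalline material in citric acid/disodium phosphate buffer pH 6.8 rotated 24 h; after centrifugation and filtration, dissolved concentration measured by HPLC.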

Compound | solubility thermodynamic at 24 h [µg/mL]
COCCn1cc(-c2nc(C3(c4ccc(-c5cnc(N)nc5)cc4)CCC3)no2)cn1 | 9.3 (≈ 22.3 µM)
Cn1cc(-c2nc(C3(c4ccc(-c5cnc(N)nc5)cc4)CCC3)no2)cn1 | 0.03 (≈ 0.0803 µM)
